In ChEMBL document CHEMBL1130758, “alpha-substituted quisqualic acid analogs: new metabotropic glutamate receptor group II selective antagonists” (Bioorg Med Chem Lett, 1998):

Experiments:
[1] = molecular target: T1, Glutamate receptor ionotropic, kainate (Rattus norvegicus) (UniProt P22756+Q01812+P42260+P42264+Q63273); assay: Antagonistic activity against Ionotropic glutamate receptor kainate was determined by the percentage of 45 [Ca2+] influx in cerebellar neurons at the concentration 100 uM; assay type: functional
In short: (§1)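 Rat cerebellar neurons (7-day-old pups, 8-9 days in culture) were given 45CaCl2 (1 µCi/mL) in Locke's buffer with 1 mM Mg2+, 50 µM kainate and 1 µM MK-801, for 15 min at room temperature. After three ice-cold washes and dissolution in 0.5 M NaOH, radioactivity and protein were measured. Results are % of net kainate-alone influx, mean ± S.E.M., n=6 from two preparations.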

[2] = molecular target: T1, Glutamate receptor ionotropic, kainate (Rattus norvegicus); assay: Antagonistic activity against Ionotropic glutamate receptor kainate was determined by the percentage of 45 [Ca2+] influx in cerebellar neurons at the concentration 1 mM; assay type: functional; in short: as §1
[3] = molecular target: T2, Glutamate receptor ionotropic, AMPA (Rattus norvegicus) (UniProt P19491+P19492+P19493+P19490); assay: Antagonistic activity against Ionotropic glutamate receptor AMPA was determined by the percentage of 45 [Ca2+] influx in cerebellar neurons at the concentration 1 mM; assay type: functional
In short: (§2)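 Cerebellar neurons cultured from 7-day-old rats (used at 8-9 days) had 45Ca2+ influx (1 µCi/mL) measured over 15 min at room temperature in Locke's buffer with 1 mM Mg2+, 30 µM AMPA, 10 µM cyclothiazide and 1 µM MK-801. Cells were washed three times ice-cold, dissolved in NaOH and counted, normalized to protein. Results are % of net AMPA-alone influx, mean ± S.E.M., six measurements from two preparations.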

[4] = molecular target: T2, Glutamate receptor ionotropic, AMPA (Rattus norvegicus); assay: Antagonistic activity against Ionotropic glutamate receptor AMPA was determined by the percentage of 45 [Ca2+] influx in cerebellar neurons at the concentration 100 uM; assay type: functional; in short: as §2
[5] = molecular target: Metabotropic glutamate receptor 6 (Rattus norvegicus, UniProt P35349); assay: Antagonistic activity against rat (mGluR) metabotropic glutamate receptor 6 stably expressed in chinese hamster ovary (CHO) cells; assay type: functional, cell-based
Sequence of Metabotropic glutamate receptor 6 (P35349 whole entry): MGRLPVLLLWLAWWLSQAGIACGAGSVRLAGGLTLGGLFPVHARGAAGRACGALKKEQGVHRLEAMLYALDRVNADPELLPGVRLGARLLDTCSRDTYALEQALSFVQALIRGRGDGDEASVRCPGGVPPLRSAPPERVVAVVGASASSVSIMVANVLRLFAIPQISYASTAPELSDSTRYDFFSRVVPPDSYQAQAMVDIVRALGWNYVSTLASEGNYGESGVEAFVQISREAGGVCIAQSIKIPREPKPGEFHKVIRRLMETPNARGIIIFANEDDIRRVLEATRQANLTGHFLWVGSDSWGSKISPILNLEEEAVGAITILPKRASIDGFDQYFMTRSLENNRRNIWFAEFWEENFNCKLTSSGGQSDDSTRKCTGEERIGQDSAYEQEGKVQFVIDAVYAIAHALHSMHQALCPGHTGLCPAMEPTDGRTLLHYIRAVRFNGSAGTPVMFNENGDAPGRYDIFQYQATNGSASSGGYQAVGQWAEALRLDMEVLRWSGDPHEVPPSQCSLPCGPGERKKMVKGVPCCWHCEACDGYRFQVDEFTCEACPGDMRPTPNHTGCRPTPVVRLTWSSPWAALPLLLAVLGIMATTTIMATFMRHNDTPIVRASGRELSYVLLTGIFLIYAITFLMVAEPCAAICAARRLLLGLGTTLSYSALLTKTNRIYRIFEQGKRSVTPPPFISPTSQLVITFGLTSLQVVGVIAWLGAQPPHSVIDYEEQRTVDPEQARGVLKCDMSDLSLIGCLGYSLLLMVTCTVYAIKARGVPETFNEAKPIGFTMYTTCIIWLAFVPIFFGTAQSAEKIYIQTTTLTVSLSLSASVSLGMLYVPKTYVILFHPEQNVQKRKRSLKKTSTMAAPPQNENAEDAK

[6] = molecular target: Metabotropic glutamate receptor 4 (Rattus norvegicus, UniProt P31423); assay: Antagonistic activity against rat (mGluR) metabotropic glutamate receptor 4a stably expressed in chinese hamster ovary (CHO) cells; assay type: functional, cell-based
Sequence of Metabotropic glutamate receptor 4 (P31423 whole entry): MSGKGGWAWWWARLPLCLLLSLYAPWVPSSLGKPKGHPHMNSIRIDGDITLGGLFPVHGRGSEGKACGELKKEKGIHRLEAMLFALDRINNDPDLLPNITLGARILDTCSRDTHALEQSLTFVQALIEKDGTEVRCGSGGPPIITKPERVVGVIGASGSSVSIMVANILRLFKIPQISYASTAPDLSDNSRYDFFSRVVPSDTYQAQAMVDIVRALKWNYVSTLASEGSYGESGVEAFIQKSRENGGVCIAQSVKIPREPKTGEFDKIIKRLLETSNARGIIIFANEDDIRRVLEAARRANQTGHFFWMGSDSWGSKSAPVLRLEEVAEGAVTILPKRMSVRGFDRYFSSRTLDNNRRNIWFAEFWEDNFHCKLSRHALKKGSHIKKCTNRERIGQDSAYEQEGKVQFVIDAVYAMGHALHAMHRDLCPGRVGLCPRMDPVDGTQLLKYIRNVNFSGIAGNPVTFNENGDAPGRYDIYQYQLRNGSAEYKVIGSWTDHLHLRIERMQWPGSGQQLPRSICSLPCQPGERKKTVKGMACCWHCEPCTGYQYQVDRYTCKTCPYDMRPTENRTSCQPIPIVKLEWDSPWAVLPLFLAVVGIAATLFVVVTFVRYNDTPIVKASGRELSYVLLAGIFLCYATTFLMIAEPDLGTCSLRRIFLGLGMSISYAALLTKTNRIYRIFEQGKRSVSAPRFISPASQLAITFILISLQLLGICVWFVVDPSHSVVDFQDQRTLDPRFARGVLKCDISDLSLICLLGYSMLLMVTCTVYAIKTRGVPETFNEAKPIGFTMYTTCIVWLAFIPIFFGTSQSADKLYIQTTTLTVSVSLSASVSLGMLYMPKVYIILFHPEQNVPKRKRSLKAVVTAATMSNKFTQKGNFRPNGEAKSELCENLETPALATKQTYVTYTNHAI

[7] = molecular target: Metabotropic glutamate receptor 1 (Rattus norvegicus, UniProt P23385); assay: Antagonistic activity against rat (mGluR) metabotropic glutamate receptor 1a stably expressed in chinese hamster ovary (CHO) cells; assay type: functional, cell-based
Sequence of Metabotropic glutamate receptor 1 (P23385 whole entry): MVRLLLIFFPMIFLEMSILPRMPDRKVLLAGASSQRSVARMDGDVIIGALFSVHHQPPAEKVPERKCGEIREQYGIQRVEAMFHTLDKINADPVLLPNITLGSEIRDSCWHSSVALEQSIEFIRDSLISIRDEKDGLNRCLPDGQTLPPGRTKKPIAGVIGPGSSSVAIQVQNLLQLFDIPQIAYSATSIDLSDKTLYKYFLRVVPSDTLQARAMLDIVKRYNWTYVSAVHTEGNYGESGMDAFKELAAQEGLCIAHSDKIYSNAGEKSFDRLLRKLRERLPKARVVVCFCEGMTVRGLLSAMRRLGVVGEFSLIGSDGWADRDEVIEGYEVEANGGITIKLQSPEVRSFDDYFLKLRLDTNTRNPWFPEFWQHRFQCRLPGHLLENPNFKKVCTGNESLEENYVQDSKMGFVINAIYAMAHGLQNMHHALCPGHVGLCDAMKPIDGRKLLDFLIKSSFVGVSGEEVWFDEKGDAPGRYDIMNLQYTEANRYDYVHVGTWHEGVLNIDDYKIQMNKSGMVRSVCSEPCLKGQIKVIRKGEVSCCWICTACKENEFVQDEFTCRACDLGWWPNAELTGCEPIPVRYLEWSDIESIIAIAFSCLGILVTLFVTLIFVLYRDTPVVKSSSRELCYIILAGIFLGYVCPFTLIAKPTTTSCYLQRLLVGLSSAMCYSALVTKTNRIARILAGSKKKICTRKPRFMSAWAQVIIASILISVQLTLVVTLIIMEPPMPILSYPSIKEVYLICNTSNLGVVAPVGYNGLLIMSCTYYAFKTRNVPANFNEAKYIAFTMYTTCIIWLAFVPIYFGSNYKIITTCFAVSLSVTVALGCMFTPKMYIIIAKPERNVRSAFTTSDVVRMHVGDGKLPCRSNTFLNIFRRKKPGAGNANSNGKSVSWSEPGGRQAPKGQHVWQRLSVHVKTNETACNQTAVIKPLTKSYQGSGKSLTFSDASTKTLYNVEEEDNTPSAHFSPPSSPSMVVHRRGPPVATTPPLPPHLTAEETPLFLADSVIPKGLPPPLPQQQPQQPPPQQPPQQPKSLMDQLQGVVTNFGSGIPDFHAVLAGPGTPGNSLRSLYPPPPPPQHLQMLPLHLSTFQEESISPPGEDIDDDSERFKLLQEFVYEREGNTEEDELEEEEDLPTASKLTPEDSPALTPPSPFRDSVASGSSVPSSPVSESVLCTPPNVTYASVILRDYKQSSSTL
In short: (§3)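 CHO cells expressing the receptor were labelled overnight with myo-[3H]inositol in glutamine-free medium. They were then exposed to compounds for 30 min at 37 °C in Locke's buffer (HEPES, pH 7.4) with 20 mM LiCl. Inositol phosphates were extracted for 10 min with 0.1 M HCl and separated by anion-exchange chromatography.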

[8] = molecular target: Metabotropic glutamate receptor 5 (Rattus norvegicus, UniProt P31424); assay: Antagonistic activity against rat (mGluR) metabotropic glutamate receptor 5a stably expressed in chinese hamster ovary (CHO) cells; assay type: functional, cell-based; in short: as §3
Sequence of Metabotropic glutamate receptor 5 (P31424 whole entry): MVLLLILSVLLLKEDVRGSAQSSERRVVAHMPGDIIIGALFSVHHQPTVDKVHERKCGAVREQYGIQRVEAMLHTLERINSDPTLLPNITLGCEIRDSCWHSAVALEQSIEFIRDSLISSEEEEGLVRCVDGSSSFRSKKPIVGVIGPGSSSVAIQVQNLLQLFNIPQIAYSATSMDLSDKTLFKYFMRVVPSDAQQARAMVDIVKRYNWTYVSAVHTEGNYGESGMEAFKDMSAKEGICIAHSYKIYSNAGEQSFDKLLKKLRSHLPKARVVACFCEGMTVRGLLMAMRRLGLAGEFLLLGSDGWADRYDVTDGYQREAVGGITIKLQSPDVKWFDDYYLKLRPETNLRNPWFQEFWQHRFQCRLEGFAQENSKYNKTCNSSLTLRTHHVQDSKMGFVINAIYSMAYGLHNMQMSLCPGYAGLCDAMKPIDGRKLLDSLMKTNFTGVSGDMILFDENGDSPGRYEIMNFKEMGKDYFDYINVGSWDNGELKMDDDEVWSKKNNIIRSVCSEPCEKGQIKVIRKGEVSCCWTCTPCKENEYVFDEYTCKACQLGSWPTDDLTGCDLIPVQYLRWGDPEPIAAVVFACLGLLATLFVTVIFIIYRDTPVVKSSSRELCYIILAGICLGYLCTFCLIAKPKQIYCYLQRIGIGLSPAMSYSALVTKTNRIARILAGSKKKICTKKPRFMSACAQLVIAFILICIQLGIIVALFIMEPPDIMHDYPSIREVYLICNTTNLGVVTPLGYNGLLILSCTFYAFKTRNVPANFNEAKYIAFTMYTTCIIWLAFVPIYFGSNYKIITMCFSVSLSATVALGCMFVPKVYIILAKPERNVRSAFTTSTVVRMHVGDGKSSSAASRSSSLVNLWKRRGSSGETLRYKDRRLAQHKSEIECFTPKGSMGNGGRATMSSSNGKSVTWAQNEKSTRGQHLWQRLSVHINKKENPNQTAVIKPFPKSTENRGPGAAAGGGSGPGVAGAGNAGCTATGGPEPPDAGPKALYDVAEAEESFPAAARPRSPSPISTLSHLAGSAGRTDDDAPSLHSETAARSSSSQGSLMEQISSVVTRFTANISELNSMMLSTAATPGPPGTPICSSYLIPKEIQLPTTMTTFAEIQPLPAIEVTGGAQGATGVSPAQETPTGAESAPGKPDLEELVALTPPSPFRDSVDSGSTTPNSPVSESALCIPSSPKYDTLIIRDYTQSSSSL

[9] = molecular target: T3, Glutamate NMDA receptor (Rattus norvegicus) (UniProt P35439+Q00959+Q00960+Q00961+Q62645+Q8VHN2+Q9R1M7); assay: Antagonistic activity against NMDA ionotropic glutamate receptor was determined by the percentage of 45 [Ca2+] influx in cerebellar neurons at the concentration 100 uM; assay type: functional
In short: (§4)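 Rat cerebellar neurons (7-day-old pups, 8-9 days in culture) were incubated for 15 min at room temperature in Mg2+-free Locke's buffer with 1 µCi/mL 45CaCl2, 100 µM NMDA, 1 µM glycine and 10 µM NBQX. Cells were washed three times with ice-cold buffer and dissolved in 0.5 M NaOH to count radioactivity and protein. Results are % of net agonist-alone influx, mean ± S.E.M. of six measurements from two culture preparations.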

[10] = molecular target: T3, Glutamate NMDA receptor (Rattus norvegicus); assay: Antagonistic activity against NMDA ionotropic glutamate receptor was determined by the percentage of 45 [Ca2+] influx in cerebellar neurons at the concentration 1 mM; assay type: functional; in short: as §4

| SMILES | KA effect [1] [%] | KA effect [2] [%] | AMPA effect [3] [%] | AMPA effect [4] [%] | EC50 [5] [µM] | EC50 [6] [µM] | EC50 [7] [µM] | EC50 [8] [µM] | NMDA effect [9] [%] | NMDA effect [10] [%] |
| --- | --- | --- | --- | --- | --- | --- | --- | --- | --- | --- |
| C[C@](N)(Cn1oc(=O)[nH]c1=O)C(=O)O | 71 | 75 | 89 | 98 | > 1000 | > 1000 | ~500 | ~1000 | 105 | 30 |
| N[C@@](Cc1ccccc1)(Cn1oc(=O)[nH]c1=O)C(=O)O | 97 | 105 | 103 | 113 | > 1000 | > 1000 | ~300 | ~300 | 84 | 52 |
